# Source: PubChem
# The list is not random: actives were taken first. Their share in the collection is about 1.3%.
# G6PDH CS: counter-screen for G6PDH assay hits: L. mesenteroides G6PDH inhibition; Purified L. mesenteroides G6PDH, diaphorase/resazurin coupled fluorescence, 45 min; inhibition, % at 5 µM; hit rate 0.12% among 200,000; AID 1020; in the data active means inhibition above about 50%
# PfG6PD inh: PfG6PD (Plasmodium falciparum) enzyme inhibition. PfGluPho enzyme, NADPH resazurin-diaphorase fluorescence. inhibition, % at 20 µM. hit rate 0.78% among 350,000. AID 504690;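 active means inhibition reaching at least a set limit at 20 µM in the primary screen, cut at about 59% in these data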;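 further: 0% = DMSO wells with substrate and 100% = DMSO wells lacking glucose-6-phosphate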
# Diaphorase act: activates diaphorase or chemically reduces, flagging diaphorase assay artifacts; Diaphorase/resazurin coupled assay, resorufin fluorescence, 16 min; active compounds read high; 1 = vehicle wells, 0 = NADH-free wells; activation factor at 20 µM; hit rate 0.005% among 190,000; AID 1229;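 active means diaphorase activity raised at least twofold by the compound at 20 µM; inactive means activation factor below 2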
#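 Assay system: Purified diaphorase enzyme from Clostridium kluyveri | Amount: Enzyme 0.07 U/mL final | Dosing: Compound 20 µM once, DMSO 1% | Timing: 16 min reaction at room temperature | Detection: Fluorescence, excitation 544 nm and emission 590 nm | Evaluation: Higher resorufin formation from activation or reduction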
# Diaph inh CS: diaphorase inhibition or chemical oxidation counter-screen. diaphorase resazurin-to-resorufin fluorescence, NADH, 16 min; bacterial (C. kluyveri) enzyme, not human. inhibition, % at 20 µM. hit rate 0.69% among 190,000. AID 1217;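 active means primary screen inhibition at 20 µM above a set limit, cut at about 50% in these data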;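 further: plate controls were DMSO with full reaction for no effect and wells lacking NADH for full effect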
#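 Detection: fluorescence of resorufin formed from resazurin, Ex 544/Em 590 nm; test system: Clostridium kluyveri diaphorase enzyme; amount: 0.14 U/mL diaphorase, enzyme working solution; times: 16-min room-temperature incubation before reading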
# HKDC1 inhibitor: HKDC1 (human) hexokinase inhibition | Q2TB90 | recombinant HKDC1, G6PDH/diaphorase resazurin coupled fluorescence | inhibition, % at 20 µM | hit rate 0.16% among 340,000 | AID 493160;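 active means inhibition above about 35% when tested at 20 µM, limit read from the data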;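 further: plate controls were DMSO wells with enzyme for no effect and DMSO wells lacking enzyme for full effect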
# Target sequence (Q2TB90 whole entry, looked up): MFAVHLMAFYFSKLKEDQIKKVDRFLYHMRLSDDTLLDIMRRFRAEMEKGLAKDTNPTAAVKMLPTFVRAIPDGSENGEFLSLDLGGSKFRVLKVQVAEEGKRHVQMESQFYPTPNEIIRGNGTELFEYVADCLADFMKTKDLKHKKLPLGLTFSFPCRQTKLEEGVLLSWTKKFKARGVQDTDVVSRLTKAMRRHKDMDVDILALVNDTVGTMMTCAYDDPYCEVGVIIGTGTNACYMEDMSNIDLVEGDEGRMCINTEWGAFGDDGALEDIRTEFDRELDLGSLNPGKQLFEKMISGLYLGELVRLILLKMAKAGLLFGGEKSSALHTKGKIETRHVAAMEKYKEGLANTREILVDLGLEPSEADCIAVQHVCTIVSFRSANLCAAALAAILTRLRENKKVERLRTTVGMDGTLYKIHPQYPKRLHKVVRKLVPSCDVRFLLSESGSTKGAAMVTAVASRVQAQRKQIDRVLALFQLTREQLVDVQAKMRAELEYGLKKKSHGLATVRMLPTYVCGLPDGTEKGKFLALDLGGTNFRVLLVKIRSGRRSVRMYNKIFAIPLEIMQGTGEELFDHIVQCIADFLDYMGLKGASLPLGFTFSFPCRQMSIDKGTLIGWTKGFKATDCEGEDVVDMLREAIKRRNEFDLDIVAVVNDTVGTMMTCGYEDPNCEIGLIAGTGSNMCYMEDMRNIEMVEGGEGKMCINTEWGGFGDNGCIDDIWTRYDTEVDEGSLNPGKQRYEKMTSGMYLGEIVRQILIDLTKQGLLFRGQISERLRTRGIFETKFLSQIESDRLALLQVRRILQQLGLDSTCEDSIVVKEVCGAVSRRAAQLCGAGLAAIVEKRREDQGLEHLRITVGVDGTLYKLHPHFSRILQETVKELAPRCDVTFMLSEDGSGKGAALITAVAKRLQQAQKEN
#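 Assay system – recombinant HKDC1 (HK5) hexokinase enzyme, produced in-house · Input – HKDC1 at 5 µg/mL · Reagent – glucose plus 1 mM ATP as hexokinase substrates · Timing – 90 min reaction incubation at room temperature, dark · Measured by – G6PDH/diaphorase-coupled fluorescence, 1 mM NADP, 100 µM resazurin, 525/613 nm · Benchmarks – DMSO-enzyme wells negative, buffer-substituted wells positive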
# HKDC1 act conf2: HKDC1 (human) activation, single-dose confirmed | shares compounds with HKDC1 inhibitor | recombinant HKDC1, G6PDH/diaphorase resazurin fluorescence; active compounds read low | inhibition, % at 20 µM | hit rate 14% among 740 | AID 504708;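 active means inhibition at or below a set negative limit, negative inhibition meaning the enzyme was activated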
# * hit, by the source's call; x = no result shown.
SMILES,G6PDH CS,PfG6PD inh,Diaphorase act,Diaph inh CS,HKDC1 inhibitor,HKDC1 act conf2
O=C(COC(=O)c1n[nH]c2ccccc12)c1cccc(Br)c1,x,13,x,x,38*,-30*
CCN(CC)C(=O)C1=C(C)N(CCC2=CCCCC2)C(=O)C(CC(=O)NC(c2ccccc2)c2ccccc2)C1 (stereo not drawn),x,12,x,x,x,x
O=C(OCn1ncc(Cl)c(Cl)c1=O)c1ccc(C(F)(F)F)cc1,9,8,0.9,5,46*,2
c1ccc(CCNc2nc(-c3ccncc3)cs2)cc1,-7,-6,0.9,8,2,x
O=C(Nc1ccc(C(=O)NCCCN2CCN(c3ccccc3)CC2)cc1)C1=CSCCO1,x,3,x,x,-5,x
N=C1C(c2nc3ccccc3s2)=C(O)CN1c1ccccc1,18,-14,1.1,-12,-1,x
C=CCNC(=O)c1c(CS(=O)(=O)c2ccccc2)noc1C(=O)NCc1ccccc1,x,2,x,x,-6,x
COc1cc(OC)c(OC)cc1CCC(C)NCCC(c1ccccc1)c1ccccc1 (stereo not drawn),x,18,x,x,81*,-24
CC(C)(C)c1ccc(C(=O)NCCC(=O)Nc2cc(Cl)ccc2N2CCOCC2)cc1,x,17,x,x,1,x
COc1cc(CCC(=O)OCC(N)=O)cc(OC)c1OC,10,-15,1,3,-1,x
CCOC(=O)/C=C(\C)Sc1cc(O)c2ccccc2c1O,x,108*,x,x,57*,54
COCCCN1C(=O)C(CC(=O)NCC2CCCCC2)CC(C(=O)N2CCOCC2)=C1C (stereo not drawn),x,2,x,x,x,x
O=c1cc(O)c2sc(Nc3ccc(F)c(Cl)c3)nc2[nH]1,11,17,0.6,44,46*,-20
O=C(N/N=C/c1ccccc1)c1ccc(CN2C(=O)c3cccc4cccc2c34)cc1,-1,-3,0.8,20,-7,x
Cc1ccc2cc(CCNC(=O)c3ccc(S(=O)(=O)N4CCCCC4)cc3)c(=O)[nH]c2c1,5,45,0.3,72*,40*,40
CC(C)c1nc2oc3c(=O)[nH]cnc3c2c2c1COC(C)(C)C2,x,32,x,x,36*,48
O=C(O)c1ccc(-c2ccc(/C=c3/sc4nc5ccccc5n4c3=O)o2)cc1Cl,x,30,x,x,45*,-17
O=C(Nc1ccc(S(=O)(=O)Nc2ncccn2)cc1)c1ccc2ncsc2c1,x,15,x,x,34,33
COc1ccc(Cc2nnc(SC(C)C(=O)Nc3ccc(F)cc3Cl)o2)cc1 (stereo not drawn),x,9,x,x,-6,x
CC1CCc2c(c3ccccc3n2C(=O)CCl)C1 (stereo not drawn),x,12,x,x,46*,-11
COc1ccc(NS(=O)(=O)c2cc(N)ccc2N2CCCCC2)cc1,x,11,x,x,-1,x
Cc1ccccc1C(=O)Nc1ccc2c(C#N)c3nc4ccccc4nc3n2c1,33,18,0.3,72*,37*,7
CC(Sc1nnc(C2CC2)n1C1CC1)C(=O)Nc1cccc(S(=O)(=O)N2CCOCC2)c1 (stereo not drawn),x,10,x,x,0,x
O=C(NC1=NCCS1)C1Cc2ccccc2CN1C(=O)c1ccccc1 (stereo not drawn),9,28,1,4,2,x
Cc1cn(CC(=O)NCCN2CCOCC2)c(=O)[nH]c1=O,x,1,x,x,-4,x
SMILES,G6PDH CS,PfG6PD inh,Diaphorase act,Diaph inh CS,HKDC1 inhibitor,HKDC1 act conf2
COc1cc(OC)c(S(=O)(=O)Nc2ccc(C(=O)O)cc2)cc1S(=O)(=O)Nc1ccc(C(=O)O)cc1,x,-21,x,x,4,x
CCOc1cc(N2CCOCC2)c(OCC)cc1NC(=O)COC(=O)/C=C/c1ccc(OC(F)F)cc1,x,11,x,x,2,x
Nc1c2c(nc3sc4c(c13)CCCCC4)CCCCC2,-2,20,0.9,7,19,x
COc1cccc2cc(C(=O)Nc3ccc(F)cc3)c(=Nc3ccc(C(=O)O)cc3)oc12,0,-9,0.4,62*,77*,9
Cc1ccc2cc(C=C(C#N)C#N)c(N3CCCCC3)nc2c1,1,-8,0.8,20,41*,-11
O=C(CSc1nncn1-c1ccccc1)N1CCCC1,x,-17,x,x,-2,x
N#CCCn1nc(-c2ccccc2)c2ccccc2c1=O,x,1,x,x,1,x
COc1ccc(C2=CC3=C(Br)C(=O)C(C)(OC(=O)c4cccs4)C(=O)C3=CO2)cc1 (stereo not drawn),x,13,x,x,50*,4
Nc1nc(N2CCN(c3ccccn3)CC2)nc2ccccc12,x,-51,x,x,-58,-44*
CCOC(=O)N1CCC(N2Cc3cccc(C(=O)Nc4ccc(N(CC)CC)cc4C)c3C2=O)CC1,x,35,x,x,1,x
O=[N+]([O-])c1cnc(Nc2ccccc2)nc1Nc1ccccc1,x,-17,x,x,-1,x
O=C(C1=C[C@@H](c2ccc3c(c2)OCO3)C[C@@H](OCCCCO)O1)N1CCN(Cc2ccc3c(c2)OCO3)CC1,8,-4,0.8,18,4,x
CCOc1ccc(Cl)cc1/C=N/O,-4,2,0.8,21,14,x
O=C(CSc1nnc2c(n1)[nH]c1ccc(F)cc12)NCc1ccc(F)cc1,x,-12,x,x,0,x
CC(=O)c1ccc2oc3ccccc3c(=O)c2c1,x,-2,x,x,0,x
CCc1cc(=O)oc2cc(OCC=C(C)C)ccc12,5,-1,0.9,13,-3,x
Cc1csc(CNc2ncnc3ccc(-c4cccc(Cl)c4)cc23)c1,x,-2,x,x,-3,x
CCOC(=O)c1c(C)n(C)c2cc([N+](=O)[O-])c(O)c([N+](=O)[O-])c12,x,2,x,x,-2,x
CC(=O)N1CCN(C2c3cccc4cccc(c34)C2NS(=O)(=O)c2ccccc2)CC1 (stereo not drawn),-2,-22,0.8,16,-49,-45*
NS(=O)(=O)c1ccc(CCNC(=O)c2ccc(NC3=NC4CS(=O)(=O)CC4S3)cc2)cc1 (stereo not drawn),x,-2,x,x,-4,x
Cc1ccccc1C(=O)NN1C(=O)CSC1=S,-10,-15,1,3,0,x
CCOC(=O)c1cc(-c2ccccc2)nc2c(O)cccc12,x,6,x,x,6,x
NC(=S)N=Nc1c(O)cc(O)c2[nH]c(=O)ccc12,x,93*,x,x,35*,27
CCCn1c(N)c(C(=O)COC(=O)c2c(C)noc2C)c(=O)n(C)c1=O,8,-2,0.8,20,0,x
CCCc1nc2oc3c(OC)ncnc3c2c2c1COC(C)(C)C2,5,46,0.6,37,37*,42
CCOc1ccc(/C=C2/SC(=S)N(CCC(=O)Nc3ccc(C(=O)O)cc3)C2=O)cc1,x,-25,x,x,43*,-42*
CC1CCCCN1C(=O)Cn1c(=O)oc2ccccc21 (stereo not drawn),x,-10,x,x,-1,x
C=CC1=C2C=C(C3CC3)N(C3CC3)C=C2C(=O)C(C)(OC(=O)c2ccco2)C1=O (stereo not drawn),x,26,x,x,13,x
O=[N+]([O-])c1ccc(Cl)c2c1C1C=CCC1C(c1ccccn1)N2 (stereo not drawn),6,43,0.6,41,9,x
CN1CCN(C(=O)C(C(=O)c2ccc(F)cc2)n2ccccc2=O)CC1 (stereo not drawn),14,-9,1,3,-2,x
